Only a selection was taken, and hits are over-represented in it overall.
H69AR inhibit: proliferation blockers of H69AR lung cancer cells, primary screen, cell-based, human, 86K library. viability, % at 10 µM. 85,000 compounds, 6% hits. AID 598, 2007. H69AR lung tumor viability, ATP luminescence, 72 h; hits give low values;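 active means viability at or below 40%; inactive means viability above 40%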;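 further: multidrug resistant small cell line overexpressing MRP-1 efflux transporter; 100% = mean luminescence of untreated control wells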
HCT116 bCat-KO: primary screen for growth suppressors in beta-catenin knockout HCT116 cells (colon tumor, human). HCT116 beta-catenin knockout viability, CellTiter-Glo, 60 h; hits give low values. viability, % at 10 µM. 140,000 compounds, 1.5% hits. AID 818, 2007;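 active means viability at or under a set limit, the compound median less 4 SD, cut at about 6% in these data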;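 further: 0% = Hyamine 1622 control at 20 µM and 100% = untreated cell control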
HCT116 PTEN-null: growth suppression of PTEN-null HCT116, primary screen, cell-based, CellTiter-Glo | AID 827, 2007 | HCT116 PTEN-null viability, 60 h; hits give low values | viability, % at 10 µM | 140,000 compounds, 1.2% hits;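 active means viability at or below a set limit, 4 SD under the median of all tested compounds, cut at about 3.7% in these data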;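 further: PTEN knockout HCT116 line with beta catenin targeted HCT116 as companion control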
Lung fibro prol: antiproliferative effect on LL 47 fibroblasts – human, LL 47 cells, CellTiter-Glo luminescence, primary screen. AID 719, 2007. viability, % at 10 µM. 85,000 compounds, 1.1% hits. LL 47 human lung fibroblast viability, ATP luminescence; hits give low values;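 active means viability at or below 50% in the single dose screen; inactive means viability above 50%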;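 further: compound exposure lasted 72 h before the ATP readout; 100% = median luminescence of untreated cell-only wells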
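Material: human lung fibroblast line LL 47, low passage; Evaluation: viability percentage against median untreated-cell control; Buffer or medium: 15% FBS in IMEM; Incubation: 72 h compound exposure at 37 °C after overnight plating; Dosing: 0.1% DMSO in all compound wells; Measured by: CellTiter-Glo luminescence.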
HUVEC inhibit: inhibitors of HUVEC proliferation, primary screen, cell-based, 384-well | CellTiter-Glo luminescence, 72 h; hits give low values | viability, % at 10 µM (by protocol) | 86,000 compounds, 1.1% hits;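 active means viability at or below 30%; inactive means viability above 30%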;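 further: 100% = median luminescence of DMSO-only cell control wells on each plate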
Starred values were filed as active, the others as inactive.

What do the screens show for `Cc1ccc(-c2cn(-c3ccccc3)c(SCC(=O)NC3CCS(=O)(=O)C3)n2)cc1C` (stereo unspecified)?
HCT116 bCat-KO: 88; HCT116 PTEN-null: 95

What do the screens show for `Cc1nc2nc(NCc3cccs3)nn2c(C)c1Cl`?
H69AR inhibit: 89; HCT116 bCat-KO: 68; HCT116 PTEN-null: 80; Lung fibro prol: 103; HUVEC inhibit: 98

Results for Cn1c(=O)c2c(SCC(=O)N3CCOCC3)nc(CC(C)(C)C)nc2n(C)c1=O ?
H69AR inhibit: 24*; HCT116 bCat-KO: 49; HCT116 PTEN-null: 61; Lung fibro prol: 35*; HUVEC inhibit: 45

Results for COc1ccc(N/C(C)=C/C(=S)Nc2ccccc2)cc1 ?
HCT116 bCat-KO: 88; HCT116 PTEN-null: 84

How did Cc1cc(CCCCCCCCc2cc(C)cc(=O)o2)oc(=O)c1 do in these assays?
HCT116 bCat-KO: 84; HCT116 PTEN-null: 88

Results for COc1ccc(C(=O)/C=C/c2ccc(OC)c(Cn3nnc4ccccc43)c2)cc1 ?
HCT116 bCat-KO: 6.0*; HCT116 PTEN-null: 5

How did CC1CC(C)CN(S(=O)(=O)c2ccc(C(=O)NCCCn3ccnc3)cc2)C1 (stereo unspecified) do in these assays?
H69AR inhibit: 2.7*; HCT116 bCat-KO: 84; HCT116 PTEN-null: 96; Lung fibro prol: 15*; HUVEC inhibit: 79

What do the screens show for `FC(F)(F)c1ccc(N=Cc2sc(N3CCOCC3)nc2-c2ccccc2)cc1`?
HCT116 bCat-KO: 88; HCT116 PTEN-null: 87

Results for CCOC(=O)c1sc(NC(=O)c2c(C)nn(Cc3ccccc3)c2C)cc1C ?
H69AR inhibit: 13*; HCT116 bCat-KO: 19; HCT116 PTEN-null: 6; Lung fibro prol: 94; HUVEC inhibit: 60

What do the screens show for `CCN(CC)S(=O)(=O)c1ccc(NC(=O)c2cccc3c2C(=O)N(CCOC)C3)cc1`?
HCT116 bCat-KO: 95; HCT116 PTEN-null: 100

What do the screens show for `Oc1ccc(/C=N/Nc2cc(N3CCOCC3)nc(N3CCOCC3)n2)cc1O`?
HCT116 bCat-KO: 3.0*; HCT116 PTEN-null: 4

How did Cc1ccc(C2(C(F)(F)F)NC(=O)N3CCN=C3S2)cc1 (stereo unspecified) do in these assays?
H69AR inhibit: 22*; HCT116 bCat-KO: 61; HCT116 PTEN-null: 66; Lung fibro prol: 63; HUVEC inhibit: 82

What do the screens show for `COCc1cc(CN2CCCC2)c(O)c2ncccc12`?
H69AR inhibit: 23*; HCT116 bCat-KO: 6; HCT116 PTEN-null: 5; Lung fibro prol: 3.3*; HUVEC inhibit: 73

What do the screens show for `CCC(=O)Oc1ccc2ccccc2c1CNC(=O)c1ccccc1`?
HCT116 bCat-KO: 75; HCT116 PTEN-null: 71

What do the screens show for `CCOC(=O)c1c(NC(=O)C2CCCO2)sc(C(=O)OC(C)(C)C)c1C` (stereo unspecified)?
H69AR inhibit: 10*; HCT116 bCat-KO: 53; HCT116 PTEN-null: 40; Lung fibro prol: 85; HUVEC inhibit: 72

Results for O=C(NCc1ccco1)c1cc2n(n1)C(C(F)(F)F)CC(c1ccc(Br)cc1)N2 (stereo unspecified) ?
H69AR inhibit: 94; HCT116 bCat-KO: 94; HCT116 PTEN-null: 91; Lung fibro prol: 93; HUVEC inhibit: 68

Results for N#CC1=C(N)C(C#N)(C#N)C(c2cccnc2)C2CN(C(=O)OCc3ccccc3)CC=C12 (stereo unspecified) ?
H69AR inhibit: 11*; HCT116 bCat-KO: 61; HCT116 PTEN-null: 69; Lung fibro prol: 72; HUVEC inhibit: 53

What do the screens show for `COc1ccc(-c2nnc(SCC(=O)N3CCCc4ccccc43)o2)cc1OC`?
H69AR inhibit: 37*; HCT116 bCat-KO: 88; HCT116 PTEN-null: 80; Lung fibro prol: 98; HUVEC inhibit: 85

What do the screens show for `COc1cc2cc(C(c3nnnn3C3CCCC3)N3CCCCC3)c(=O)[nH]c2cc1OC` (stereo unspecified)?
H69AR inhibit: 90; HCT116 bCat-KO: 93; HCT116 PTEN-null: 98; Lung fibro prol: 95; HUVEC inhibit: 91

Results for COc1ccc2c(c1)C1(Nc3ccccc3-c3nc4ccccc4n31)C(=O)N2C (stereo unspecified) ?
H69AR inhibit: 37*; HCT116 bCat-KO: 86; HCT116 PTEN-null: 77; HUVEC inhibit: 88
